These results are taken from ChEMBL document CHEMBL4385596, “Fragment-Based Discovery of a Qualified Hit Targeting the Latency-Associated Nuclear Antigen of the Oncogenic Kaposi's Sarcoma-Associated Herpesvirus/Human Herpesvirus 8” (J Med Chem, 2019).

The nature of assay [1]: Binding affinity to fluorescent labelled LBS2 DNA (unknown origin) by fluorescence polarization assay. Summed up: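 Fixed concentration of His-tagged oligomerization-deficient LANA DBD mutant (aa1008-1146, 200 nM final) was pre-incubated 60 min with compound. Fluorescein-labelled LBS2 (10 nM final) was then added and incubated 90 min. Buffer was 10 mM HEPES, 150 mM NaCl, 0.005% Tween20, 5% DMSO. Polarization was read at ex 485/em 520 nm. Runs were done with and without LANA to exclude DNA or quenching interference. Duplicates, two independent experiments.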

Assay [2] has as its target T1, ORF 73 (Human herpesvirus 8, UniProt O40947). The assay can be described thus: Inhibition of fluorescent labelled LBS2 DNA binding to human herpesvirus 8 C-terminal His-tagged LANA oligomerization deficient mutant DBD (1008 to 1146 residues) expressed in Escherichia coli BL21 (DE3) preincubated for 60 mins followed by fluorescent labelled LBS2 addition and measured after 90 mins by fluorescence polarization assay. On the set-up: species or system Human gammaherpesvirus 8. The settings on record: for pIC50: read-out: IC50. In outline: (§1)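 FP competition assay. His-tagged LANA DBD mutant (200 nM final) pre-incubated with serially varied compound for 60 min. Fluorescein-labelled LBS1, LBS2 or LBS3 (10 nM final) then added and incubated 90 min. Buffer was 10 mM HEPES, 150 mM NaCl, 0.005% Tween20 with 5% DMSO. Read at excitation 485 nm, emission 520 nm. Duplicates in two independent experiments. Runs without LANA checked for interference. IC50 derived from dose-response.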

Assay [3] relates to ORF 73 (Human herpesvirus 8), O40947 [UNDEFINED MUTATION]. In words: Inhibition of fluorescent labelled LBS2 DNA binding to human herpesvirus 8 C-terminal His-tagged LANA oligomerization deficient mutant DBD (1008 to 1146 residues) expressed in Escherichia coli BL21 (DE3) at 500 uM preincubated for 60 mins followed by fluorescent labelled LBS2 addition and measured after 90 mins by fluorescence polarization assay relative to control. The settings on record: Human gammaherpesvirus 8. Summed up:
(§2)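 Single-concentration FP competition assay (1 mM or 500 µM compound). LANA DBD mutant (200 nM final) pre-incubated with compound for 60 min, then fluorescein-labelled LBS2 (10 nM final) added and incubated 90 min. Buffer was HEPES/NaCl/Tween20 with 5% DMSO. Read at excitation 485 nm, emission 520 nm. Percent inhibition from duplicates in two independent experiments.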

The test system is the same in assay [4]. In words: Inhibition of fluorescent labelled LBS2 DNA binding to human herpesvirus 8 C-terminal His-tagged LANA oligomerization deficient mutant DBD (1008 to 1146 residues) expressed in Escherichia coli BL21 (DE3) at 1 mM preincubated for 60 mins followed by fluorescent labelled LBS2 addition and measured after 90 mins by fluorescence polarization assay relative to control. The settings on record: Human gammaherpesvirus 8. Summed up:
as §2

The test system is the same in assay [5]. In words: Inhibition of 5'-Dy682-labelled LBS1/LBS2 DNA binding to human herpesvirus 8 C-terminal His-tagged LANA oligomerization deficient mutant DBD (1008 to 1146 residues) expressed in Escherichia coli BL21 (DE3) at 500 uM preincubated for 1 hr followed by 5'-Dy682-labelled LBS1 DNA addition and measured after 30 mins by electrophoretic mobility shift assay. The settings on record: Human gammaherpesvirus 8. Summed up:
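Native-gel EMSA with a longer Dy-682-labelled probe carrying both LBS1 and LBS2 (20 nM). LANA DBD mutant (200 nM) pre-incubated with compound (500 µM) for 1 h at RT in the dark. Buffer was Tris-HCl pH 7.5 with KCl, MgCl2, DTT, EDTA, glycerol, Tween20, BSA and poly(dI-dC). Band intensities normalised to percent inhibition. Run in duplicate; GST served as control.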

Assay [6] deals with T1, ORF 73. In words: Inhibition of fluorescent labelled LBS1 DNA binding to human herpesvirus 8 C-terminal His-tagged LANA oligomerization deficient mutant DBD (1008 to 1146 residues) expressed in Escherichia coli BL21 (DE3) preincubated for 60 mins followed by fluorescent labelled LBS2 addition and measured after 90 mins by fluorescence polarization assay. On the set-up: species or system Human gammaherpesvirus 8. Summed up:
as §1

Assay [7] addresses T1, ORF 73. In words: Inhibition of fluorescent labelled LBS3 DNA binding to human herpesvirus 8 C-terminal His-tagged LANA oligomerization deficient mutant DBD (1008 to 1146 residues) expressed in Escherichia coli BL21 (DE3) preincubated for 60 mins followed by fluorescent labelled LBS2 addition and measured after 90 mins by fluorescence polarization assay. On the set-up: species or system Human gammaherpesvirus 8. In outline:
as §1

Assay [8] deals with ORF 73 (Human herpesvirus 8), O40947 [UNDEFINED MUTATION]. The assay can be described thus: Inhibition of 5'-Dy682-labelled LBS1 DNA binding to human herpesvirus 8 C-terminal His-tagged LANA oligomerization deficient mutant DBD (1008 to 1146 residues) expressed in Escherichia coli BL21 (DE3) at 500 uM preincubated for 1 hr followed by 5'-Dy682-labelled LBS1 DNA addition and measured after 30 mins by electrophoretic mobility shift assay. Particulars: Human gammaherpesvirus 8. Summed up:
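Native-gel EMSA. LANA DBD mutant (200 nM final) pre-incubated with compound for 1 h at RT in the dark, then Dy-682-labelled LBS1 probe (20 nM) added. Complex and free-probe band intensities normalised to 0–100% inhibition. Run in duplicate; purified GST served as control.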

pIC50: −log10 of the molar value. Activity calls are given as the source filed them. The rule behind the calls is not given here.

As for `O=C(O)c1ccc(-n2cc(-c3ccccc3NCC3CCCCC3)nn2)cc1`, in assay [1], the outcome was inactive. Also, the IC50 entry in assay [2] is given as “Not Active”.
In the case of `COc1ccc(-c2cn(-c3ccc(C(=O)O)cc3)nn2)cc1`, the result in assay [1] was inactive. For the same compound, the inhibition in assay [3] amounted to 20%.
Turning to `O=[N+]([O-])c1ccc(-n2ccnc2)cc1`, the result in assay [1] was inactive. The compound also yielded an inhibition in assay [4] of 22%.
Take `O=C(O)c1ccc(-n2cc(C3(O)CCCC3)nn2)cc1`: the outcome in assay [1] was inactive. Besides, the inhibition result in assay [5] and in assay [8] was “inactive” in each case. The values for the pIC50 in assay [6], in assay [7] and in assay [2] were 3.98, 4.41 and 3.80, respectively.
As for `COCc1cn(-c2ccc(C(=O)O)cc2)nn1`, the result in assay [1] was inactive. Also, in assay [2], the negative logarithm of the IC50 (pIC50) is 3.68.
For the compound `O=C(O)c1ccccc1-n1cc(-c2ccccc2)nn1`, in assay [1], the outcome was inactive. In assay [4], this compound displayed an inhibition of 13%.
As for `Cc1cn(-c2ccccc2N)cn1`, the result in assay [1] was inactive. This compound had an inhibition in assay [4] of 91%.
Regarding `Nc1ccccc1-n1cnc(Br)c1`, in assay [1], the result was inactive. The compound further returned an inhibition in assay [4] of 13%.
Take `O=[N+]([O-])c1cccc(-n2ccnc2)c1`: the result in assay [1] was inactive. The compound further registered an inhibition in assay [4] of 21%.
On to `CC(=O)Nc1ccccc1-n1ccnc1`, for which the result in assay [1] was inactive. The inhibition in assay [4] was found to be 32%.
The like results for `Nc1ccc(-n2ccnc2)cc1` were, in that order, “inactive” and “inactive”.
As for `O=C(O)c1ccc(-n2ccnn2)cc1`, the result in assay [1] was inactive. The same compound came in with an inhibition in assay [4] of 35%.
As for `Nc1ccccc1-c1cn(-c2ccc(C(=O)O)cc2)nn1`, in assay [1], the outcome was inactive. Also, the inhibition entry in assay [5] and in assay [8] was “Active” throughout. For the same compound, the negative-log IC50 (pIC50) in assay [6] was 4.60; in assay [7] it was 4.59; in assay [2], 4.55.
For `CC(=O)OCc1cn(-c2ccc(C(=O)O)cc2)nn1`, the outcome in assay [1] was inactive. Moreover, in assay [2], the IC50 result was “Not Active”.
For `COc1ccccc1-n1ccnc1`, the outcome in assay [1] was inactive. The same compound showed an inhibition in assay [4] of 15%.
As for `O=C(O)c1ccc(-n2ccnc2)cc1`, the result in assay [1] was inactive. In addition, in assay [4], the inhibition was 13%.
In the case of `O=C(O)c1ccc(-n2cc(-c3ccc(NCC4CCCCC4)cc3)nn2)cc1`, the outcome in assay [1] was inactive. In addition, the IC50 entry in assay [2] is reported as “Not Active”.
With `Nc1ccccc1-n1cnc2ccccc21`, the result in assay [1] was inactive. The same compound returned an inhibition in assay [4] of 32%.
In the case of `Oc1ccccc1-n1ccnc1`, in assay [1], the result was inactive. The inhibition in assay [4] is 51%.
With `O=C(O)c1ccc(-n2cc(-c3ccccc3)nn2)cc1`, the result in assay [1] was inactive. In assay [2], the pIC50 was 3.63.
Take `O=C(O)c1ccc(-n2cc(CO)nn2)cc1`: in assay [1], the outcome was inactive. Also, in assay [2], the pIC50 is 4.10.
Consider `O=C(O)c1ccc(-n2cc(-c3cccc(NCCN4CCOCC4)c3)nn2)cc1`, for which the result in assay [1] was inactive. The IC50 result in assay [2] is “Not Active”.
Take `O=C(O)c1ccccc1-n1ccnn1`: in assay [1], the outcome was inactive. In assay [4], this compound displayed an inhibition of 12%.
Regarding `O=[N+]([O-])c1ccccc1-n1ccnc1`, the result in assay [1] was inactive. The compound also registered an inhibition in assay [4] of 74%.
`Nc1ccc(-c2cn(-c3ccc(C(=O)O)cc3)nn2)cc1`: in assay [1], the outcome was inactive. The inhibition result in assay [5] and in assay [8] was “Active” in each case. Moreover, the pIC50 in assay [6] was 4.72; in assay [7] it was 4.92; in assay [2] it was 4.85.
On to `O=C(O)c1cccc(-n2ccnc2)c1`, for which the result in assay [1] was inactive. In assay [4], this compound registered an inhibition of 19%.
Consider `O=C(O)c1ccccc1-n1ccnc1`, for which, in assay [4], the inhibition was 50%. Besides, the pIC50 in assay [2] is 3.48.
Take `O=C(O)c1ccc(-n2cc(-c3cccc(NCCc4ccccc4)c3)nn2)cc1`: the result in assay [1] was inactive. In assay [2], the IC50 result is on record as “Not Active”.
Turning to `Nc1cccc(-n2ccnc2)c1`, in assay [1], the result was inactive. For the same compound, the inhibition result in assay [4] was “inactive”.
Consider `O=C(O)c1ccc(-n2cc(-c3cccc(NCC4CCCCC4)c3)nn2)cc1`, for which the result in assay [1] was inactive. Also, the IC50 result in assay [2] is given as “Not Active”.
The like results for `Nc1cccc(-c2cn(-c3ccccc3)nn2)c1` were, in that order, “inactive” and “Not Active”.
`COC(=O)c1ccc(-n2cc(CO)nn2)cc1`: the result in assay [1] was inactive. In assay [2], the pIC50 was 4.08.
With `NCc1cn(-c2ccc(C(=O)O)cc2)nn1`, the result in assay [1] was inactive. Moreover, in assay [2], the pIC50 is 4.52.
Regarding `O=C(O)c1cccc(-n2cc(-c3ccccc3)nn2)c1`, the result in assay [1] was inactive. In assay [4], the inhibition stood at 43%.
Consider `COC(=O)c1cn(-c2ccc(C(=O)O)cc2)nn1`, for which, in assay [1], the outcome was inactive. For the same compound, the pIC50 in assay [2] was 3.79.
In the case of `Nc1cccc(-c2cn(-c3ccc(C(=O)O)cc3)nn2)c1`, in assay [1], the result was inactive. Moreover, the inhibition entry in assay [5] and in assay [8] was “inactive” throughout. Moreover, the results for the pIC50 in assay [6], in assay [7] and in assay [2] were 3.87, 3.97 and 3.96, respectively.
On to `O=C(O)c1ccc(-n2cc(C3CC3)nn2)cc1`, for which the result in assay [1] was inactive. In addition, the negative-log IC50 (pIC50) in assay [2] is 3.16.
As for `O=C(O)c1cccc(-n2ccnn2)c1`, in assay [1], the outcome was inactive. The compound further displayed an inhibition in assay [4] of 98%.
With `O=C(O)c1ccc(-c2cn(-c3ccc(O)cc3)nn2)cc1`, the outcome in assay [1] was inactive. The pIC50 in assay [2] was 4.28.
In the case of `Nc1ccccc1-n1cc(-c2ccc(C(=O)O)cc2)nn1`, the outcome in assay [1] was inactive. In addition, the inhibition result in assay [5] and in assay [8] was “Active” each time. Moreover, the pIC50 was 4.60 in assay [6], 4.59 in assay [7] and 4.74 in assay [2].
`Nc1ccc(-n2cc(-c3ccc(C(=O)O)cc3)nn2)cc1`: the result in assay [1] was inactive. In assay [2], the pIC50 was 4.72.
In the case of `COCc1cn(-c2ccc(C(=O)OC)cc2)nn1`, the result in assay [1] was inactive. The pIC50 in assay [2] was 3.63.
On to `O=C(O)c1ccc(-n2cc(-c3ccc(CO)cc3)nn2)cc1`, for which the outcome in assay [1] was inactive. Moreover, the pIC50 in assay [2] is 4.57.
